Assay results reported in ChEMBL document CHEMBL4138193, “Novel indole and triazole based hybrid molecules exhibit potent anti-adipogenic and antidyslipidemic activity by activating Wnt3a/β-catenin pathway” (Eur J Med Chem, 2018).
The source made the active and inactive calls. The calls are words filed in the database; no cut-off is given here.

How the values were obtained:
[1] = tested on: Syrian golden hamster; assay: Induction of reverse cholestrol transport in high fat diet-induced dyslipidemia Syrian Golden hamster model assessed as decrease in CYP7A1 mRNA expression in liver at 100 mg/kg, po administered for 1 week by qRT-PCR analysis; assay type: functional, organism-based; settings: Mesocricetus auratus
[2] = organism: Homo sapiens; assay: Anti-adipogenic activity in human differentiated MSC assessed as reduction in lipid accumulation at 5 to 20 uM after 20 mins by Oil Red O staining based microscopic method; assay type: functional
Procedure, shortened: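 C3H10T1/2 or hMSC adipocytes differentiated alongside 5, 10 or 20 µM compound in differentiation media, stained with Oil red O. Images taken by bright-field microscopy at 10x and 20x, representative of three independent experiments.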

[3] = organism: Mus musculus; assay: Activation of Wnt3a/beta-catenin in mouse 3T3L1 cells assessed as down-regulation of cyclinD expression at 20 uM after 16 to 24 hrs by Western blot analysis; assay type: cell-based
Procedure, shortened: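 3T3-L1 cells given MDI differentiation media (0.5 mM IBMX, 5 µg/ml insulin, 250 nM dexamethasone) with or without 20 µM compound. Proteins isolated at 16 and 24 h and probed by Western blot for CDK2, CDK4, CDK6, cyclin D1 and D3. Densitometry normalized to actin, n=3, mean ± SD, Student t test.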

[4] = organism: Mus musculus; assay: Activation of Wnt3a/beta-catenin in mouse 3T3L1 cells assessed as down-regulation of AP2 mRNA expression at 20 uM by qRT-PCR analysis; assay type: cell-based
Procedure, shortened: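 3T3-L1 cells differentiated with IBMX/dexamethasone/insulin media with or without 20 µM compound over the differentiation period. RNA extracted with TRIZOL, 500 ng reverse-transcribed to cDNA, then quantitative real-time PCR. Three independent experiments run in triplicate, mean ± SD, one-way ANOVA with Bonferroni posttest.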

[5] = organism: Mus musculus; assay: Activation of Wnt3a/beta-catenin in mouse 3T3L1 cells assessed as induction of TCF1 expression at 20 uM after 16 to 24 hrs by Western blot analysis; assay type: cell-based
[6] = tested on: 3T3-L1; assay: Cell cycle arrest in mouse 3T3L1 cells assessed as accumulation at G1/S phase at 20 uM after 24 hrs in presence of beta-catenin/TCF complex inhibitor FH353 by propidium iodide-staining based flow cytometry; assay type: functional
Procedure, shortened: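 3T3-L1 cells exposed to 20 µM with or without FH353 (10 µM) in differentiation medium for 16 and 24 hr. Cells fixed in ice-cold 70% ethanol, stained with PI (40 µg/ml, RNase A buffer, 30 min, room temperature) and analysed by flow cytometry; representative of three experiments.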

[7] = organism: Mus musculus; assay: Activation of Wnt3a/beta-catenin in mouse 3T3L1 cells assessed as down-regulation of CDK6 expression at 20 uM after 16 to 24 hrs in presence of FH353 by Western blot analysis; assay type: cell-based
Procedure, shortened: (§1)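 Confluent 3T3-L1 cells given differentiation media (IBMX/insulin/dexamethasone) with 20 µM compound, with or without the β-catenin/TCF inhibitor FH353 (10 µM). Proteins isolated at 16 and 24 h and Western blotted after SDS-PAGE and nitrocellulose transfer. Blocking in 5% milk/TBS-T, primary antibody overnight at 4 °C, chemiluminescent detection, β-actin control, three independent experiments.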

[8] = organism: Mus musculus; assay: Activation of Wnt3a/beta-catenin in mouse 3T3L1 cells assessed as down-regulation of cyclinD3 expression at 20 uM after 16 to 24 hrs in presence of FH353 by Western blot analysis; assay type: cell-based; procedure, shortened: as §1
[9] = tested on: Syrian golden hamster; assay: Anti-dyslipidemic activity in high fat diet-induced dyslipidemia Syrian Golden hamster model assessed as reduction in serum NEFA levels at 100 mg/kg, po administered for 1 week followed by overnight fasting post last dose; assay type: functional, organism-based; settings: Mesocricetus auratus
Procedure, shortened: (§2)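 Male Syrian golden hamsters (8–10 wk, 100–120 g), 4 per group, given 45% kcal HFD for 4 days, then 100 mg/kg p.o. in 0.5% NaCMC daily for one week alongside HFD. Blood taken from retro-orbital plexus after overnight fast. TG, HDL, LDL, ALT, AST measured on a clinical bio-analyzer and NEFA by kit. Mean ± SEM, one-way ANOVA with Bonferroni.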

[10] = tested on: Syrian golden hamster; assay: Anti-dyslipidemic activity in high fat diet-induced dyslipidemia Syrian Golden hamster model assessed as decrease in serum ALT levels at 100 mg/kg, po administered for 1 week followed by overnight fasting post last dose by clinical bio-analyzer analysis; assay type: functional, organism-based; settings: Mesocricetus auratus; procedure, shortened: as §2
[11] = tested on: Syrian golden hamster; assay: Induction of reverse cholestrol transport in high fat diet-induced dyslipidemia Syrian Golden hamster model assessed as increase in LXR1alpha mRNA expression in liver at 100 mg/kg, po administered for 1 week by qRT-PCR analysis; assay type: functional, organism-based; settings: Mesocricetus auratus
[12] = tested on: Syrian golden hamster; assay: Induction of reverse cholestrol transport in high fat diet-induced dyslipidemia Syrian Golden hamster model assessed as increase in ApoA mRNA expression in liver at 100 mg/kg, po administered for 1 week by qRT-PCR analysis; assay type: functional, organism-based; settings: Mesocricetus auratus
[13] = tested on: Syrian golden hamster; assay: Induction of reverse cholestrol transport in high fat diet-induced dyslipidemia Syrian Golden hamster model assessed as reduction in hepatic lipid vacuoles hypertrophy at 100 mg/kg, po administered for 1 week by H and E staining based assay; assay type: functional, organism-based; settings: Mesocricetus auratus
[14] = organism: Homo sapiens; assay: Anti-adipogenic activity in human differentiated MSC assessed as reduction in lipid accumulation at 5 to 20 uM after 20 mins by Oil Red O absorbance method; assay type: functional
Procedure, shortened: (§3)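 C3H10T1/2 or human MSC differentiated with IBMX/insulin/dexamethasone media containing 5, 10 or 20 µM compound. Cells stained with Oil red O (0.36% in 60% isopropanol, 20 min), dye extracted with isopropanol, absorbance read at 492 nm. n=3, mean ± SD, Student t test against MDI group.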

[15] = tested on: C3H 10T1/2; assay: Anti-adipogenic activity in mouse differentiated C3H10T1/2 cells assessed as reduction in lipid accumulation at 5 to 20 uM after 20 mins by Oil Red O absorbance method; assay type: functional, cell-based; procedure, shortened: as §3
[16] = tested on: 3T3-L1; assay: Anti-adipogenic activity in mouse 3T3L1 cells assessed as reduction in lipid accumulation at early differentiation stage at 20 uM measured up to 3 days by Oil Red O absorbance method; assay type: functional, cell-based
Procedure, shortened: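 3T3-L1 or C3H10T1/2 cells given 20 µM compound with differentiation media for different time periods. Oil red O stain extracted from accumulated lipid with isopropanol and absorbance read at 492 nm. n=3, mean ± SD, Student t test against MDI+ group.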

[17] = tested on: 3T3-L1; assay: Anti-adipogenic activity in mouse 3T3L1 pre-adipocytes in differentiation media assessed as reduction in lipid accumulation at 20 uM after 20 mins in presence of beta-catenin/TCF complex inhibitor FH353 by Oil Red O absorbance method; assay type: functional, cell-based
Procedure, shortened: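 3T3-L1 cells differentiated with 20 µM compound with or without FH353 (10 µM) in differentiation media. Oil red O extracted and absorbance read at 492 nm, n=3, mean ± SD, Student t test.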

[18] = organism: Mus musculus; assay: Activation of Wnt3a/beta-catenin in mouse 3T3L1 cells assessed as down-regulation of AP2 expression at 20 uM after 2 to 6 days in presence of FH353 by Western blot analysis

With Cc1ccc(S(=O)(=O)N(Cc2cn(Cc3cccc(F)c3F)nn2)Cc2cn(S(=O)(=O)c3ccc(C)cc3)c3ccccc23)cc1 the Activity [1] was “Active”, the Activity [2] was “Active” and the Activity [3] was “Active”. The Activity [4] was “Active”, the Activity [5] was “Active” and the Activity [6] was “inactive”. For the same molecule, the Activity [7] was “inactive”, the Activity [8] was “inactive” and the Activity [9] was “Active”. The Activity [10] was “Active”, the Activity [11] was “Active” and the Activity [12] was “Active”. For the same molecule, the Activity [13] was “Active”, the Activity [14] was “Active” and the Activity [15] was “Active”. The Activity [16] was “Active”, the Activity [17] was “inactive” and the Activity [18] was “inactive”.
